How the values were obtained:
[1] = biological target: Insulin-like growth factor 1 receptor (Homo sapiens, UniProt P08069); assay: Inhibition of recombinant IGF1R phosphorylation transfected in mouse embryonic fibroblast
Outline: (§1)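 Mouse embryonic fibroblasts stably transfected with FLT3 or IGF1-R; 90 min pretreatment with 10 µM staurosporine, compound 90 min at 37 °C. Stimulation with FLT3-ligand 5 min (FLT3) or IGF1 3 min (IGF1-R). Lysates captured on antibody-coated plates; autophosphorylation detected with antiphosphotyrosine PY99.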

[2] = biological target: Vascular endothelial growth factor receptor 2 (Homo sapiens, UniProt P35968); assay: Inhibition of recombinant VEGFR2 phosphorylation in human HUE cells; assay type: cell-based
Sequence of Vascular endothelial growth factor receptor 2 (P35968 whole entry): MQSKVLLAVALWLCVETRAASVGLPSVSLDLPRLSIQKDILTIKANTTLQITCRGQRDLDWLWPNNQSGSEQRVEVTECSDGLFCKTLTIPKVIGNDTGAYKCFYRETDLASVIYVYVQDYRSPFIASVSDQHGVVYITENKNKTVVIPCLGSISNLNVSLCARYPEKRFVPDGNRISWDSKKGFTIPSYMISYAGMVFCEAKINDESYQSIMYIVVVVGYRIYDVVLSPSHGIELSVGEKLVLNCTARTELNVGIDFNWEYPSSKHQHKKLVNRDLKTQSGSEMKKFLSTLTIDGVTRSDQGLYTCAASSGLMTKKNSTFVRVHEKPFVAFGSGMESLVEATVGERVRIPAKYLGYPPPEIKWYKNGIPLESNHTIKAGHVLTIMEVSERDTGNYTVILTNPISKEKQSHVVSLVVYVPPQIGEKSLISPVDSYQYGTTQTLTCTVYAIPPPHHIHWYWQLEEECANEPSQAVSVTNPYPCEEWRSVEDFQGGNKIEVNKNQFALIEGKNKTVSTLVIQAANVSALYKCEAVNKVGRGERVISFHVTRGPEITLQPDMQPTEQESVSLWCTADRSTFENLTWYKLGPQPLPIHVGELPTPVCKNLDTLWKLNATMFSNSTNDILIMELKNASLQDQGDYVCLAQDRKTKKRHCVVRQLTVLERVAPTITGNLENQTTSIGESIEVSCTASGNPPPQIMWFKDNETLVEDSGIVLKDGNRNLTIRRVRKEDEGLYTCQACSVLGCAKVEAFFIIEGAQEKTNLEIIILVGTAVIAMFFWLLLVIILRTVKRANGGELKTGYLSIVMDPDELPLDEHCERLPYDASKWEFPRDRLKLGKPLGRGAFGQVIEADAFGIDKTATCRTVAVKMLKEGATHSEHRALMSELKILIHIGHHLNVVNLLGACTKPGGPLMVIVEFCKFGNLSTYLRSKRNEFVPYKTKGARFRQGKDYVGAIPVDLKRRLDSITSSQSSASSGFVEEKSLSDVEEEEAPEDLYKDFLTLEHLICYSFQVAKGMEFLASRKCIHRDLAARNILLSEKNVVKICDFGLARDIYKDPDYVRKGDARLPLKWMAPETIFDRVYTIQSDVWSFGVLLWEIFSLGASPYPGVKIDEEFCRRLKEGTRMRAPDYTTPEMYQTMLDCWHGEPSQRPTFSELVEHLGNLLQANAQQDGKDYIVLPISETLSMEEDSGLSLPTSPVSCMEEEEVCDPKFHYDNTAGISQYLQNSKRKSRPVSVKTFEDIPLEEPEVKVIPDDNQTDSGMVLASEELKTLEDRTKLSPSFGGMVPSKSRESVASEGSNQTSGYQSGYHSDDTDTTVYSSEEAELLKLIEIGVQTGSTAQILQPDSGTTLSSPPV
Outline: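 Human endothelial HUE cells pretreated 90 min with 10 µM staurosporine, compound 90 min at 37 °C, then VEGF165 7 min. Lysates captured on antibody-coated plates; VEGF-R2 autophosphorylation detected with antiphosphotyrosine PY99.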

[3] = biological target: T1, Receptor-type tyrosine-protein kinase FLT3 (Homo sapiens, UniProt P36888); assay: Inhibition of recombinant FLT3 phosphorylation transfected in mouse embryonic fibroblast; outline: as §1
T1 sequence (P36888 whole entry): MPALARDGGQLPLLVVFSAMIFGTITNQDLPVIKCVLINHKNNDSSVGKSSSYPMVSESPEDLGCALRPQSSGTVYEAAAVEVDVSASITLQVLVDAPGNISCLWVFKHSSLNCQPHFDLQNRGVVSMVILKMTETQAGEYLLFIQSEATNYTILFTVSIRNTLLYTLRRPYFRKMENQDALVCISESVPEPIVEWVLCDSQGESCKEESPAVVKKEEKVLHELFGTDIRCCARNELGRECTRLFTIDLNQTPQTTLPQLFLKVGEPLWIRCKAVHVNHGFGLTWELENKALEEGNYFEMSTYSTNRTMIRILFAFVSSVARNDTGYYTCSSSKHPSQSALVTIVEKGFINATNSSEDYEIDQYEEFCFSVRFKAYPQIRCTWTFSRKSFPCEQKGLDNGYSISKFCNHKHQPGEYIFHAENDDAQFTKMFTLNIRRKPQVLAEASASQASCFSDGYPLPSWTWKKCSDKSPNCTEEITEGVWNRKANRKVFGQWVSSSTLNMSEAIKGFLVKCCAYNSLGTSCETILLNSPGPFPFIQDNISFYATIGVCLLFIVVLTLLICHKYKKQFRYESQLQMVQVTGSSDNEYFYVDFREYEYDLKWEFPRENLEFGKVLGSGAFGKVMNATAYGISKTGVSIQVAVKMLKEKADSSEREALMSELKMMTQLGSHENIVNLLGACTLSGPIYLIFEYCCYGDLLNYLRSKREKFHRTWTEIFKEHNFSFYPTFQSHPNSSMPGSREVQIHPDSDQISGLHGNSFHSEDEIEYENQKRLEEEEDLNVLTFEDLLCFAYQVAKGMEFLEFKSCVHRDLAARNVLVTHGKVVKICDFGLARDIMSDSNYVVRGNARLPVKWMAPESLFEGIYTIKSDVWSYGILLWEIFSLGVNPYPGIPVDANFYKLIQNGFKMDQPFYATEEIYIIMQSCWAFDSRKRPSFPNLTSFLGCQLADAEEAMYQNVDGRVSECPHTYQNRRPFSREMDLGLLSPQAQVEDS

Measured: IC50

Sequence of Insulin-like growth factor 1 receptor (P08069 31-736 limits assumed): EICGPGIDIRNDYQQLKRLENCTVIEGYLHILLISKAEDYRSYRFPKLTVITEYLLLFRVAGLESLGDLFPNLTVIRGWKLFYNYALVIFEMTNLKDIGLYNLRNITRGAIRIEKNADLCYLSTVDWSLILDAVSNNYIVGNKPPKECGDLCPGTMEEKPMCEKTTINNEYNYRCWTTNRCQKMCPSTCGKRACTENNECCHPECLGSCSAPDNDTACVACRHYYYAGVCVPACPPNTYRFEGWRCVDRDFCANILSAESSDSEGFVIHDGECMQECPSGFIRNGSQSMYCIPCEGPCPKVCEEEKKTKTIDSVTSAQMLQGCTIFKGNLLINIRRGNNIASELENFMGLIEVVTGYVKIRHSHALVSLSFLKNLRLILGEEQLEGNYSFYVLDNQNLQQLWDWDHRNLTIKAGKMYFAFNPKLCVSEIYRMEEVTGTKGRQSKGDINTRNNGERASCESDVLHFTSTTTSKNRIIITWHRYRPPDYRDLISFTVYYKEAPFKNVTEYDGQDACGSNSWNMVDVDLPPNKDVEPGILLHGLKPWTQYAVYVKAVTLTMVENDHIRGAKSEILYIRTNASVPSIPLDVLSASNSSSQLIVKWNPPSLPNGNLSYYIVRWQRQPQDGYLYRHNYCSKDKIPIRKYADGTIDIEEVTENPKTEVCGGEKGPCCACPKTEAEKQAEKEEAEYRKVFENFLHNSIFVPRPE
Sequence of Insulin-like growth factor 1 receptor (P08069 741-1367 limits assumed): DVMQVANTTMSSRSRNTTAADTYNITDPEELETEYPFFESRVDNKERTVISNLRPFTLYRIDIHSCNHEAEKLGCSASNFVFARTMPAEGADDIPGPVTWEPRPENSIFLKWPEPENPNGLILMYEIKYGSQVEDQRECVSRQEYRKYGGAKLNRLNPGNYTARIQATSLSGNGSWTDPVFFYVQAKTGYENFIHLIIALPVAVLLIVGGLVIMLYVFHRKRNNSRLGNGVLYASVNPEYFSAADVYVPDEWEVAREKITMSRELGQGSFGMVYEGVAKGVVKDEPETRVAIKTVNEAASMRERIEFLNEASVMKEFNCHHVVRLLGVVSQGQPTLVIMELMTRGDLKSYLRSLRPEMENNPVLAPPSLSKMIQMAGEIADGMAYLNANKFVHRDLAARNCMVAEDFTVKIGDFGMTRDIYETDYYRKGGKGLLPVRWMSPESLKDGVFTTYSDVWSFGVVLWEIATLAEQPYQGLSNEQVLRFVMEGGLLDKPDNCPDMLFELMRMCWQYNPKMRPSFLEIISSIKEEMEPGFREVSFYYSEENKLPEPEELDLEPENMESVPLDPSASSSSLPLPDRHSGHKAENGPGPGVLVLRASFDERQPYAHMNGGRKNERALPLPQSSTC

Cc1cc(O)cc2oc(=O)c3c(O)cc(O)cc3c12 [ALTERNARIOL]
3.87 µM: all assays above

Source: ChEMBL document CHEMBL1157406, “Cytotoxic metabolites from the fungal endophyte Alternaria sp. and their subsequent detection in its host plant Polygonum senegalense” (J Nat Prod, 2008)
